This is an account of results in ChEMBL document CHEMBL2016452, “Flavones and structurally related 4-chromenones inhibit carbonic anhydrases by a different mechanism of action compared to coumarins” (Bioorg Med Chem Lett, 2012).

In general, Ki refers to the equilibrium dissociation constant of an inhibitor or competing ligand from its target. Read a high Ki as lower affinity.

The target in experiment [1] is T1, Carbonic anhydrase 9 (Homo sapiens, UniProt Q16790). Description: Inhibition of transmembrane tumor-associated human carbonic anhydrase 9 preincubated for 15 mins by stopped flow CO2 hydration assay. The gist of the method:
(§1)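 Stopped-flow CO2 hydration, with phenol red 0.2 mM as indicator at 557 nm. Buffer 20 mM Hepes pH 7.5 with 20 mM NaClO4. Initial rates measured over 10–100 s, with uncatalyzed rate subtracted. Inhibitor stock 0.1 mM in water, diluted with assay buffer. Enzyme and inhibitor preincubated 15 min at room temperature. KI by non-linear least squares, mean of at least three determinations.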

The target of experiment [2] is T2, Carbonic anhydrase 12 (Homo sapiens, UniProt O43570). Description: Inhibition of transmembrane tumor-associated human carbonic anhydrase 12 preincubated for 15 mins by stopped flow CO2 hydration assay. The gist of the method: as §1
T2 sequence (O43570 whole entry): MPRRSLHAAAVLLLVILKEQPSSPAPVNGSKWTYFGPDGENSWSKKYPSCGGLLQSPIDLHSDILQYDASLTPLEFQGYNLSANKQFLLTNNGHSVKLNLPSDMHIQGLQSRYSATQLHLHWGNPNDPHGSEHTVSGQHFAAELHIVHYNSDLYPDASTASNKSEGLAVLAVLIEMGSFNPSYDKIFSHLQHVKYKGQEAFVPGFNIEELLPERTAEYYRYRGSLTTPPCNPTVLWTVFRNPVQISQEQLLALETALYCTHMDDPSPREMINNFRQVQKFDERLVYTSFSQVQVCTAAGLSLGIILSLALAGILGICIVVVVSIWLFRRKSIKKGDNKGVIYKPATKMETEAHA
For a further experiment, the target named is Carbonic anhydrase 7 (Homo sapiens, UniProt P43166). The experiment can be described thus: Inhibition of human carbonic anhydrase 7 preincubated for 15 mins by stopped flow CO2 hydration assay. The method in brief: as §1
Chain of Carbonic anhydrase 7 (P43166 whole entry): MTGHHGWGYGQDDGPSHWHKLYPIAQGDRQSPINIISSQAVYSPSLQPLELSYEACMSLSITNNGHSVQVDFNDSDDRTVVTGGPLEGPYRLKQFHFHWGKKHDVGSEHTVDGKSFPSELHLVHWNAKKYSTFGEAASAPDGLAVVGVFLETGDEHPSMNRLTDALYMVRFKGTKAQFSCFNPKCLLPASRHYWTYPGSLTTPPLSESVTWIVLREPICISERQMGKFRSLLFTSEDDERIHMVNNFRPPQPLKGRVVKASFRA
The next experiment has as its target T3, Carbonic anhydrase 15 (Mus musculus, UniProt Q99N23).
T3 sequence (Q99N23 whole entry): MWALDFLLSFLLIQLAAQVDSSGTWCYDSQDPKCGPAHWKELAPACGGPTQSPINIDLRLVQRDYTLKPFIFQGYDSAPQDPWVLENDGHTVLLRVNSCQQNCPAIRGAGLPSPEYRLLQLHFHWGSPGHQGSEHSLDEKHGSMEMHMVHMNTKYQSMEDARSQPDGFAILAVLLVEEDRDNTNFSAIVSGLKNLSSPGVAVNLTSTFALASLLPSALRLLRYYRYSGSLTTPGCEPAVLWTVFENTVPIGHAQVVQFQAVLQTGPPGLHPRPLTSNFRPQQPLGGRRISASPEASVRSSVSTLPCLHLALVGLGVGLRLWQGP
Description: Inhibition of mouse carbonic anhydrase 15 preincubated for 15 mins by stopped flow CO2 hydration assay. The method in brief:
as §1

Experiment [3] concerns the target T4, Carbonic anhydrase 2 (Homo sapiens, UniProt P00918). The experiment can be described thus: Inhibition of cytosolic human carbonic anhydrase 2 preincubated for 15 mins by stopped flow CO2 hydration assay.
Another experiment deals with Carbonic anhydrase 3 (Homo sapiens, UniProt P07451). The experiment can be described thus: Inhibition of human carbonic anhydrase 3 preincubated for 15 mins by stopped flow CO2 hydration assay.
Chain of Carbonic anhydrase 3 (P07451 whole entry): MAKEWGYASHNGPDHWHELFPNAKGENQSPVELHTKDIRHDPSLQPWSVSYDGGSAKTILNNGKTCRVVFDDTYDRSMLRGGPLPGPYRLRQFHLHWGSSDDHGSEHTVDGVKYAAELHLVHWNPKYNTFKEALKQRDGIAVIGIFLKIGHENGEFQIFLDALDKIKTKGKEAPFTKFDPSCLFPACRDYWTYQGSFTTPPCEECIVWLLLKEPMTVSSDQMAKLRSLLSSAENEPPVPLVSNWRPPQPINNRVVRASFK
The target in another experiment is Carbonic anhydrase 4 (Homo sapiens, UniProt P22748). The experiment can be described thus: Inhibition of human carbonic anhydrase 4 preincubated for 15 mins by stopped flow CO2 hydration assay.
Chain of Carbonic anhydrase 4 (P22748 whole entry): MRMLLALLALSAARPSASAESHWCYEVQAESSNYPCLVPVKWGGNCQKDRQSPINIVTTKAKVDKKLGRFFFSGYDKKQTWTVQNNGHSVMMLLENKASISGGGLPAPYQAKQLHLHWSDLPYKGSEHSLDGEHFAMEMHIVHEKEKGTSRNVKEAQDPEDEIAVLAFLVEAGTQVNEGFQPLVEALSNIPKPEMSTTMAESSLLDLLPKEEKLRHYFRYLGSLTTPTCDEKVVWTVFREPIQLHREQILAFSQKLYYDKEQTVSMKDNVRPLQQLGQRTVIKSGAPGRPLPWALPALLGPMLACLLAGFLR
Experiment [4] addresses Carbonic anhydrase 5B, mitochondrial (Homo sapiens, UniProt Q9Y2D0). Description: Inhibition of human carbonic anhydrase 5b preincubated for 15 mins by stopped flow CO2 hydration assay.
The target of a further experiment is Carbonic anhydrase 6 (Homo sapiens, UniProt P23280). The experiment can be described thus: Inhibition of human carbonic anhydrase 6 preincubated for 15 mins by stopped flow CO2 hydration assay.
Chain of Carbonic anhydrase 6 (P23280 whole entry): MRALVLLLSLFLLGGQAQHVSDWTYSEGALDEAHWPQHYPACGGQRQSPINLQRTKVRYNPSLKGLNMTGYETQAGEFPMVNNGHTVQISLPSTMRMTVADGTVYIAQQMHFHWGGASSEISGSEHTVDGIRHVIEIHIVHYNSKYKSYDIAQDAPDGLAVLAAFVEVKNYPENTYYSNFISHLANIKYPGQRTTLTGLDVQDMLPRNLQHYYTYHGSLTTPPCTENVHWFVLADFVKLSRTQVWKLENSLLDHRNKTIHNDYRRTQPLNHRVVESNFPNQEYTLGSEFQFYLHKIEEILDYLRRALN
The next experiment concerns the target Carbonic anhydrase 13 (Homo sapiens, UniProt Q8N1Q1). Description: Inhibition of human carbonic anhydrase 13 preincubated for 15 mins by stopped flow CO2 hydration assay.
The target in a further experiment is Carbonic anhydrase 14 (Homo sapiens, UniProt Q9ULX7). Description: Inhibition of human carbonic anhydrase 14 preincubated for 15 mins by stopped flow CO2 hydration assay.
Chain of Carbonic anhydrase 14 (Q9ULX7 whole entry): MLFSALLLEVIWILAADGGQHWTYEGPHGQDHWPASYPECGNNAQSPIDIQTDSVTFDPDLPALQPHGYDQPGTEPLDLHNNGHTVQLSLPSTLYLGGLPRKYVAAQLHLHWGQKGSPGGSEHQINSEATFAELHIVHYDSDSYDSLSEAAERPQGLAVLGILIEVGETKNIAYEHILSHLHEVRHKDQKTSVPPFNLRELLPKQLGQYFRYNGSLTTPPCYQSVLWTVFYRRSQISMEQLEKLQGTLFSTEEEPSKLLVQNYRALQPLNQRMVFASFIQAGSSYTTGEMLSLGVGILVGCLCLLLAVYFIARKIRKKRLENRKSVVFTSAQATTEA
For experiment [5], the target named is Carbonic anhydrase 5A, mitochondrial (Homo sapiens, UniProt P35218). The experiment can be described thus: Inhibition of human carbonic anhydrase 5a preincubated for 15 mins by stopped flow CO2 hydration assay.
Chain of Carbonic anhydrase 5A, mitochondrial (P35218 whole entry): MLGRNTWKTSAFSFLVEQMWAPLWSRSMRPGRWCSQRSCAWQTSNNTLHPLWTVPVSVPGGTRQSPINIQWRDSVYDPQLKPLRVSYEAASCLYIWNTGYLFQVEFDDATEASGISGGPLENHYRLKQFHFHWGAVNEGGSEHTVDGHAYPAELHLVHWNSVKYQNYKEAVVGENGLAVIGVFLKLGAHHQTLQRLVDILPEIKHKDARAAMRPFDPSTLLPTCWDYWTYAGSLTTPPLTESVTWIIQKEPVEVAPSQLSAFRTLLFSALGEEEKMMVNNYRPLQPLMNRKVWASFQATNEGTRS
Experiment [6] has as its target T5, Carbonic anhydrase 1 (Homo sapiens, UniProt P00915). Description: Inhibition of cytosolic human carbonic anhydrase 1 preincubated for 15 mins by stopped flow CO2 hydration assay.
Experiment [7] concerns the target T5, Carbonic anhydrase 1. The experiment can be described thus: Inhibition of cytosolic human carbonic anhydrase 1 preincubated for 12 hrs by stopped flow CO2 hydration assay. The method in brief: (§2)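 Stopped-flow CO2 hydration, with phenol red 0.2 mM as indicator read at 557 nm. Buffer 20 mM Hepes pH 7.5 with 20 mM NaClO4 for ionic strength. Initial rates followed for 10–100 s, with uncatalyzed rates subtracted. Inhibitor stock 0.1 mM in water, diluted in assay buffer. Enzyme and inhibitor preincubated 12 h at 4 °C. KI by non-linear least squares, mean of at least three determinations.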

Experiment [8] deals with T4, Carbonic anhydrase 2. The experiment can be described thus: Inhibition of cytosolic human carbonic anhydrase 2 preincubated for 12 hrs by stopped flow CO2 hydration assay. The method in brief:
as §2

Experiment [9] has as its target T1, Carbonic anhydrase 9. Description: Inhibition of transmembrane tumor-associated human carbonic anhydrase 9 preincubated for 12 hrs by stopped flow CO2 hydration assay. The gist of the method:
as §2

For experiment [10], the target named is T2, Carbonic anhydrase 12. The experiment can be described thus: Inhibition of transmembrane tumor-associated human carbonic anhydrase 12 preincubated for 12 hrs by stopped flow CO2 hydration assay. The method in brief: as §2

T5 sequence (P00915 whole entry): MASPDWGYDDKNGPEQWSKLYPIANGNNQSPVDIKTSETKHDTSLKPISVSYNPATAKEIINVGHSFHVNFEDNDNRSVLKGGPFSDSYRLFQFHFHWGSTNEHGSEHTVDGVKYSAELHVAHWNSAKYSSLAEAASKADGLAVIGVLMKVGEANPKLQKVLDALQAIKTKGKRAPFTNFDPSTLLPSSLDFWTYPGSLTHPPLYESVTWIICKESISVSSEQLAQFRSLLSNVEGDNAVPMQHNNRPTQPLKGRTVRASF
Chain of Carbonic anhydrase 13 (Q8N1Q1 whole entry): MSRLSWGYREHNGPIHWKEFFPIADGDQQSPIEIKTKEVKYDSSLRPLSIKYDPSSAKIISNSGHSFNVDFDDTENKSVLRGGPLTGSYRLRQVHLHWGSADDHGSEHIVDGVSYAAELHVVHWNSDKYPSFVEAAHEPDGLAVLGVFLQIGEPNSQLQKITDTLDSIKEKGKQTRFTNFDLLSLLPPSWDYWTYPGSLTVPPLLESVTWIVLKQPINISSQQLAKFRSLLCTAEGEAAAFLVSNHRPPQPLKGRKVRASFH
Chain of Carbonic anhydrase 5B, mitochondrial (Q9Y2D0 whole entry): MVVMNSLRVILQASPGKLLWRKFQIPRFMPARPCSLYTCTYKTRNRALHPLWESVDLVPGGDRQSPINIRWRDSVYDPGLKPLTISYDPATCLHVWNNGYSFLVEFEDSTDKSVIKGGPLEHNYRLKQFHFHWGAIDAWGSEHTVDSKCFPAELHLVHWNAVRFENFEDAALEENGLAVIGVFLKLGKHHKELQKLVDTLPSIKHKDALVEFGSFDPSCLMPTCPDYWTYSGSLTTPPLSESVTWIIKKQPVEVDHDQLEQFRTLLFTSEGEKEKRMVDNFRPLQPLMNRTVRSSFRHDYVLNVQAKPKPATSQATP

Regarding `Nc1oc2ccc(Cl)cc2c(=O)c1-c1ccc(Cl)cc1`, the Ki stood at 3.4 µM on Carbonic anhydrase 9 [1], 9.31 µM on Carbonic anhydrase 12 [2], 7.95 µM at Carbonic anhydrase 7 and 3.75 µM on Carbonic anhydrase 15.

Take `COc1ccc(-c2c(N)oc3ccc(Cl)cc3c2=O)cc1`: the Ki turned out to be 2.41 µM on Carbonic anhydrase 9 [1], 6.49 µM at Carbonic anhydrase 12 [2], 6.75 µM at Carbonic anhydrase 7 and 1.65 µM at Carbonic anhydrase 15.

`Oc1ccc(C=Cc2cc(O)cc(O)c2)cc1` (mixture of isomers): the Ki on Carbonic anhydrase 2 [3] amounted to 1.75 µM; on Carbonic anhydrase 9 [1] it was 9.53 µM; on Carbonic anhydrase 12 [2] it was 8.13 µM; on Carbonic anhydrase 3, 6.75 µM; on Carbonic anhydrase 4 it was 4.01 µM; in [4], 3.24 µM. Moreover, the Ki at Carbonic anhydrase 6 was 8.63 µM; on Carbonic anhydrase 7, 8.98 µM; on Carbonic anhydrase 13, 8.25 µM; on Carbonic anhydrase 14 it was 1.95 µM; at Carbonic anhydrase 15, 2.57 µM; in experiment [5], 2.86 µM.

As for `O=c1cc(-c2ccccc2)oc2cc(O)ccc12` [7-HYDROXYFLAVONE], the Ki at Carbonic anhydrase 1 [6] is 3.37 µM; at Carbonic anhydrase 1 [7] it was 3.43 µM; on Carbonic anhydrase 2 [3], 2.24 µM; on Carbonic anhydrase 2 [8] it was 2.32 µM; at Carbonic anhydrase 9 [1], 4.92 µM; on Carbonic anhydrase 9 [9], 4.85 µM. In addition, the inhibition constant (Ki) at Carbonic anhydrase 12 [2] turned out to be 8.4 µM; on Carbonic anhydrase 12 [10] it was 8.51 µM.

With `O=c1cc(-c2ccccc2)oc2cc(O)cc(O)c12` [CHRYSIN], the Ki came out at 5.49 µM on Carbonic anhydrase 1 [6]; 5.42 µM at Carbonic anhydrase 1 [7]; 4.38 µM on Carbonic anhydrase 2 [3]; 4.31 µM at Carbonic anhydrase 2 [8]; 2.65 µM on Carbonic anhydrase 9 [1]; 2.71 µM at Carbonic anhydrase 9 [9]. The inhibition constant (Ki) on Carbonic anhydrase 12 [2] stood at 8.96 µM; on Carbonic anhydrase 12 [10] it was 9.07 µM.

With `O=c1cc(-c2ccccc2)oc2ccccc12` [FLAVONE], the inhibition constant (Ki) on Carbonic anhydrase 1 [6] worked out at 1.89 µM; on Carbonic anhydrase 1 [7] it was 1.88 µM; at Carbonic anhydrase 2 [3], 8.71 µM; at Carbonic anhydrase 2 [8], 8.8 µM; on Carbonic anhydrase 9 [1], 4.13 µM; at Carbonic anhydrase 9 [9], 4.22 µM. The Ki at Carbonic anhydrase 12 [2] came out at 7.22 µM; at Carbonic anhydrase 12 [10] it was 7.33 µM.

Consider `O=c1c(O)c(-c2ccccc2)oc2ccccc12` [FLAVONOL], for which the Ki is 5.21 µM at Carbonic anhydrase 1 [6]; 5.1 µM on Carbonic anhydrase 1 [7]; 9.3 µM on Carbonic anhydrase 2 [3]; 9.2 µM on Carbonic anhydrase 2 [8]; 5.54 µM at Carbonic anhydrase 9 [1]; 5.63 µM at Carbonic anhydrase 9 [9]. The Ki at Carbonic anhydrase 12 [2] turned out to be 6.59 µM; at Carbonic anhydrase 12 [10], 6.65 µM.
